Variants at the floor of the assay were thinned out.
B1: tRNA (parent)
chain: GUUCCGUUGGCGUAAUGGUAACGCGUCUCCCUCCUAAGGAGAAGACUGCGGGUUCGAGUCCCGUACGGAACG

Variants of: B1
Assay: yeast fitness relative to wild type (ratio to wild type); higher = fitter; tRNA-Arg(CCU), competitive growth, 37 C, YPD
Method in brief: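 Start and end populations of a pooled competition were compared by 100-nucleotide paired-end sequencing of gene amplicons. The Saccharomyces cerevisiae strains carried tRNA-Arg(CCU) gene variants at the native genomic locus, synthesised with a 3% per-site mutation rate at 69 sites, and competed in YPD at 37°C for 24 hours in six parallel replicates. Darwinian fitness relative to wild type was based on the change in genotype frequencies. Genotypes required ≥ 100 starting reads, and estimates < 0.5 were set to 0.5.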

| Variant | yeast fitness |
| --- | --- |
| U7A A14G C31U A43C C46U G63C C66U | ≤ 0.5 |
| G6C G50A | 0.865 |
| G6C U28C C46U A69G | ≤ 0.5 |
| U7A A21U G41A C66A | 0.684 |
| G6C U35A | 0.876 |
| U7A A57U U59A A69C | 0.702 |
| U7A C29U C33U U54A | ≤ 0.5 |
| G6C U8C A20G G50A A57U | ≤ 0.5 |
| U7A C29G A70U | ≤ 0.5 |
| G6C G44C | 0.853 |
| G6C U53G | 0.519 |
| U7A A20G C46G | 0.507 |
| U7A C24G A69U | ≤ 0.5 |
| G6C U47G | 0.588 |
| G6C U47C | 1.01 |
| G6C U26C U64A | ≤ 0.5 |
| U7A C24U A69U | ≤ 0.5 |
| U7A A20C G67C | ≤ 0.5 |
| G6U A21G A70G | 0.562 |
| U7A C29G G38A G44A C46U C62G | ≤ 0.5 |
| G6C U8C C33U A43G G58A C60U | ≤ 0.5 |

| Variant | yeast fitness |
| --- | --- |
| U7A A37G A40G A43G G52C U59G | 0.556 |
| U7A A36G A40U C46G | ≤ 0.5 |
| U7A C31A G39C G56C | ≤ 0.5 |
| U7A C30U A65C | 0.633 |
| U7A A43C | 0.824 |
| U7A A20G C49G G67A | ≤ 0.5 |
| U7A A65U A70G | 0.677 |
| G6C U7G U19A C27G G67U | ≤ 0.5 |
| U7A C30A A70U | 0.601 |
| U7A C11G U28G U32A G38C | ≤ 0.5 |
| G6C G41C | 0.671 |
| U7A A20G G23A U26G G67A | ≤ 0.5 |
| G6C U8C | 0.662 |
| U7A C11A A14C C34A | ≤ 0.5 |
| U7A C30U G50C | ≤ 0.5 |
| U7A A20G A43C A57U | ≤ 0.5 |
| U7A C31G A70U | ≤ 0.5 |
| U7A C24G C29G C30U A40C | 0.96 |
| U7A A42G C46G A65C | 0.66 |
| U7A C27U C46G | 0.691 |
| U7A C31G U64A C66U G68C | ≤ 0.5 |

| Variant | yeast fitness |
| --- | --- |
| U7A A20G G23A U26G | 0.548 |
| G6C G68A | 0.662 |
| G6C U7G G17C | 0.525 |
| U7A C24G C33U G41C | ≤ 0.5 |
| G6C U13G G18A G48C G68U | ≤ 0.5 |
| U7A A20G G23A U26G A69C | ≤ 0.5 |
| G6C U7C A14G A20C A57C | ≤ 0.5 |
| G6C G23C C24U G68A | 0.689 |
| G6C G17C C31G A36G U59C | 0.599 |
| U7A A15C G23C C27U G56A C61A | 0.602 |
| U7A C33A A45C C49U | ≤ 0.5 |
| U7A C22A C29A G44C | ≤ 0.5 |
| U7A A14C C27U A45U G67A | ≤ 0.5 |
| U7A C11A C30A | ≤ 0.5 |
| U7A A14U C31G | ≤ 0.5 |
| U7A C24U C30U C31G A57G | ≤ 0.5 |
| G6C G25A C27G U59A U64G | ≤ 0.5 |
| G6U A65C | 0.799 |
| U7A C29U C34A G50C A65C | ≤ 0.5 |
| G6C U8G U19G C33A A42C G58A | ≤ 0.5 |
| U7A C11A | ≤ 0.5 |

| Variant | yeast fitness |
| --- | --- |
| U7A C11U | 0.686 |
| G6C U26C A37U A43U | ≤ 0.5 |
| U7A A65C A69C | ≤ 0.5 |
| U7A A21U G51C C62U | 0.816 |
| G6C G23A | 0.893 |
| U7A C29G U32C G38A | ≤ 0.5 |
| U7A C11G C31G U32C A43U | ≤ 0.5 |
| U7A A20G C31A | ≤ 0.5 |
| U7A A36U A37U | 0.768 |
| G6C U7C G12A C24U C29G G50C C66U | ≤ 0.5 |
| U7A C11U C22U G38C | ≤ 0.5 |
| U7A C27G C33A A36G G58A C66U | ≤ 0.5 |
| U7A A45U C60A | ≤ 0.5 |
| U7A C22G C24G U28C G56A A65U | ≤ 0.5 |
| U7A A43C G48A A57C G68U | ≤ 0.5 |
| U7A C27A C29G C30G G51A | 0.535 |
| U7A C31G G63A | ≤ 0.5 |
| U7A A65G | 1.03 |
| U7A A65C | 0.917 |
| G6C G23C C24A | 0.585 |
| G6C G18C C22U C34G A36U G56C G63A | ≤ 0.5 |
